Data set [1] concerns Staphylococcus aureus. In words: Antibacterial activity against methicillin-resistant Staphylococcus aureus MS29202 after 18 to 20 hrs by agar dilution method. The class given is functional. A digest of the protocol: (§1)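 Agar dilution per CLSI. Overnight broth cultures were diluted 100-fold, and one loopful (about 10^5 to 10^4 CFU) was spotted onto agar plates containing the CD. Growth was scored after 18–20 h at 37 °C. MIC values are in µM.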
Background: In agar dilution, organisms are placed on agar that contains the substance at set levels.

The test system of the next data set is Streptococcus agalactiae. In words: Antibacterial activity against drug-resistant Streptococcus agalactiae B1 after 18 to 20 hrs by agar dilution method. The class given is functional. A digest of the protocol:
as §1

Data set [2] has as its system Enterococcus faecalis. In words: Antibacterial activity against drug-resistant Enterococcus faecalis MS29030 after 18 to 20 hrs by agar dilution method. The class given is functional. The essentials:
as §1

Another data set has as its system Bacillus subtilis. Description: Antibacterial activity against drug-sensitive Bacillus subtilis 168 after 20 hrs by liquid microdilution method. The data set is classed as functional. The following applies: subsp. subtilis str. 168, 20 h. A digest of the protocol:
(§2)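 Two-fold serial dilutions of compound in Mueller–Hinton broth, inoculated with 1 × 10^4 cells and cultured at 37 °C for 20 h in microtiter wells.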
For orientation: In broth dilution the organism is exposed to a series of concentrations in liquid medium.

Data set [3] has as its system Staphylococcus aureus. Description: Induction of membrane disruption in methicillin-sensitive Staphylococcus aureus FDA 209P assessed as increase in K+ efflux after 30 mins. The data set is classed as functional. The following applies: 0.5 h, read-out: ED50 (the source's name). The essentials:
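S. aureus washed twice and suspended at 2 × 10^9 cells per cm3 in 100 mM choline chloride/50 mM Mops-Tris, pH 7.2, then exposed to compound at 37 °C for 30 min. Released K+ was measured in the centrifuged supernatant with a K+-selective electrode. Melittin (10 µM) defined 100% efflux, and ED50 is the concentration giving 50% efflux.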

For the next data set, the system named is Pseudomonas aeruginosa. In words: Antibacterial activity against drug-sensitive Pseudomonas aeruginosa PAO1 after 20 hrs by liquid microdilution method. The following applies: PAO1, 20 h. The class given is functional. A digest of the protocol:
as §2

Data set [4] can be described thus: Hemolytic activity in rabbit RBC at 10 uM after 20 mins relative to control. The class given is ADME, cell-based, Oryctolagus cuniculus, Erythrocyte. The following applies: rabbit red blood cells (erythrocytes), read-out: Activity. The essentials: (§3)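 Rabbit erythrocytes suspended in 150 mM NaCl/10 mM Hepes-NaOH, pH 7.4, at 0.5% hematocrit (final) and incubated with compound at 37 °C. The table footnote gives 20 min; the methods section gives 30 min. Hemolysis was read as absorbance at 540 nm, with 50 µM lysolecithin defining 100% hemolysis.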

Another data set deals with Enterococcus faecium. In words: Antibacterial activity against drug-resistant Enterococcus faecium MS29120 after 18 to 20 hrs by agar dilution method. The data set is classed as functional. A digest of the protocol:
as §1

A further data set has as its system Erythrocyte. In words: Hemolytic activity in rabbit RBC at 50 uM after 20 mins relative to control. The class given is ADME, cell-based, Oryctolagus cuniculus. The following applies: erythrocyte, 20 min, 50 µM. A digest of the protocol:
as §3

Data set [5] in a line: Lipophilicity, log P of the compound. The data set is classed as physicochemical. The following applies: octanol/water.
Data set [6] can be described thus: Hemolytic activity in rabbit RBC at 20 uM after 20 mins relative to control. The class given is ADME, cell-based, Oryctolagus cuniculus, Erythrocyte. The following applies: rabbit red blood cells (erythrocytes), read-out: Activity. A digest of the protocol: as §3
The next data set has as its system Escherichia coli. Description: Antibacterial activity against drug-sensitive Escherichia coli K-12 W3110 after 20 hrs by liquid microdilution method. The class given is functional. The following applies: K-12 substr. W3110, 20 h. The essentials:
as §2

For data set [7], the system named is Staphylococcus aureus. In words: Antibacterial activity against Staphylococcus aureus FDA 209P assessed as decrease in cell viability after 30 mins by colony counting method. The class given is functional. The following applies: 0.5 h. The essentials:
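S. aureus washed twice and suspended at 2 × 10^9 cells per cm3 in 100 mM choline chloride/50 mM Mops-Tris, pH 7.2. Exposed to CD at 37 °C for 30 min. An aliquot was diluted in physiological saline, plated on polypeptone/yeast extract/NaCl agar and incubated overnight at 37 °C. Viability was taken from colony counts; LC50 is the concentration giving 50% viability.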

The test system of a further data set is Salmonella typhimurium. In words: Antibacterial activity against drug-sensitive Salmonella typhimurium LT2 after 20 hrs by liquid microdilution method. The class given is functional, Salmonella enterica subsp. enterica serovar Typhimurium. The following applies: Salmonella enterica, LT2, 20 h. The essentials:
as §2

Data set [8] in a line: Hemolytic activity in rabbit RBC at 1 uM after 20 mins relative to control. The data set is classed as ADME, cell-based, Oryctolagus cuniculus, Erythrocyte. The following applies: rabbit red blood cells (erythrocytes), read-out: Activity. The essentials: as §3
Data set [9] is described as follows: Hemolytic activity in rabbit RBC at 5 uM after 20 mins relative to control. The class given is ADME, cell-based, Oryctolagus cuniculus, Erythrocyte. The following applies: rabbit red blood cells (erythrocytes), read-out: Activity. The essentials: as §3
The test system of data set [10] is Enterococcus faecalis. In words: Antibacterial activity against vancomycin-resistant Enterococcus faecalis MS29016 after 18 to 20 hrs by agar dilution method. The class given is functional. A digest of the protocol: as §1
Data set [11] concerns Staphylococcus aureus. Description: Antibacterial activity against methicillin-sensitive Staphylococcus aureus FDA 209P after 20 hrs by liquid microdilution method. The class given is functional. The essentials:
as §2

Data set [12] is described as follows: Hemolytic activity in rabbit RBC at 2 uM after 20 mins relative to control. The class given is ADME, cell-based, Oryctolagus cuniculus, Erythrocyte. The following applies: rabbit red blood cells (erythrocytes), read-out: Activity. A digest of the protocol: as §3
In data set [13] the test system is Staphylococcus aureus. Description: Induction of membrane disruption in methicillin-sensitive Staphylococcus aureus FDA 209P assessed as increase in K+ efflux at 10 uM after 30 mins relative to control. The data set is classed as functional. The essentials: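 S. aureus suspension (2 × 10^9 cells per cm3, 100 mM choline chloride/50 mM Mops-Tris, pH 7.2) treated with CD at 37 °C for 30 min, then centrifuged. K+ released into the supernatant was read with a K+-selective electrode. Efflux is expressed relative to 10 µM melittin, which sets 100%.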

SMILES strings stand for the structures. Values after ≈ are worked out from the molar mass of the structure shown. Some results are limits rather than exact numbers.

The term MIC denotes the lowest concentration that inhibits growth of the organism. As a reminder, the logP is a log measure of how a compound divides between an organic and an aqueous phase. One may read the LC50 as the concentration lethal to half of the exposed cells or organisms.

For the molecule `CCCCCCCNCc1cn(C[C@H]2O[C@@H]3O[C@H]4[C@H](O)[C@@H](O)[C@@H](O[C@H]5[C@H](O)[C@@H](O)[C@@H](O[C@H]6[C@H](O)[C@@H](O)[C@@H](O[C@H]7[C@H](O)[C@@H](O)[C@@H](O[C@H]8[C@H](O)[C@@H](O)[C@@H](O[C@H]9[C@H](O)[C@@H](O)[C@@H](O[C@H]2[C@H](O)[C@H]3O)O[C@@H]9Cn2cc(CNCCCCCCC)nn2)O[C@@H]8Cn2cc(CNCCCCCCC)nn2)O[C@@H]7Cn2cc(CNCCCCCCC)nn2)O[C@@H]6Cn2cc(CNCCCCCCC)nn2)O[C@@H]5Cn2cc(CNCCCCCCC)nn2)O[C@@H]4Cn2cc(CNCCCCCCC)nn2)nn1`, the MIC with Staphylococcus aureus [1] was more than 40 µM; in the data set with Streptococcus agalactiae, more than 40 µM; against Enterococcus faecalis [2], more than 40 µM; against Bacillus subtilis, 5 µM (≈ 11.9 µg/mL); against Pseudomonas aeruginosa, 40 µM (≈ 95.3 µg/mL); in the data set on Enterococcus faecium, more than 40 µM. The MIC in the data set on Escherichia coli was 20 µM (≈ 47.7 µg/mL); in the data set on Salmonella typhimurium, 20 µM (≈ 47.7 µg/mL); in the data set with Enterococcus faecalis [10] it was more than 40 µM; in the data set with Staphylococcus aureus [11], 5 to 40 µM (≈ 11.9 to 95.3 µg/mL). In addition, the EC50 with Staphylococcus aureus [3] worked out at 30 µM. In addition, in [4], the hemolysis at 20 min, 10 µM is 110%. This molecule registered an Activity in the data set with Erythrocyte of 137%. In data set [5], this molecule displayed a logP of 0.36. Further, the hemolysis at 20 min, 20 µM in [6] was found to be 116%. The LC50 in the data set with Staphylococcus aureus [7] stood at 15 µM. The hemolysis at 20 min, 1 µM in data set [8] was determined as 9%. The hemolysis at 20 min, 5 µM in [9] was determined as 85%. Further, the hemolysis at 20 min, 2 µM in data set [12] was 39%.
`CC[C@H](C)[C@H](NC(=O)CN)C(=O)NCC(=O)N[C@@H](C)C(=O)N[C@H](C(=O)N[C@@H](CC(C)C)C(=O)N[C@@H](CCCCN)C(=O)N[C@H](C(=O)N[C@@H](CC(C)C)C(=O)N[C@H](C(=O)N[C@H](C(=O)NCC(=O)N[C@@H](CC(C)C)C(=O)N1CCC[C@H]1C(=O)N[C@@H](C)C(=O)N[C@@H](CC(C)C)C(=O)N[C@H](C(=O)N[C@@H](CO)C(=O)N[C@@H](Cc1c[nH]c2ccccc12)C(=O)N[C@H](C(=O)N[C@@H](CCCCN)C(=O)N[C@@H](CCCNC(=N)N)C(=O)N[C@@H](CCCCN)C(=O)N[C@@H](CCCNC(=N)N)C(=O)N[C@@H](CCC(N)=O)C(=O)N[C@@H](CCC(N)=O)C(N)=O)[C@@H](C)CC)[C@@H](C)CC)[C@@H](C)O)[C@@H](C)O)C(C)C)C(C)C` [MELITTIN]: in the data set on Staphylococcus aureus [3], the EC50 fell in the range of 0.2 to 0.5 µM. Also, the Activity in the data set on Staphylococcus aureus [13] is given as 100%. For the same molecule, the LC50 in the data set on Staphylococcus aureus [7] fell in the range of 0.2 to 0.5 µM.

For the origin of these results see ChEMBL document CHEMBL4257484, “Membrane-active antimicrobial poly(amino-modified alkyl) β-cyclodextrins synthesized via click reactions” (Medchemcomm, 2018).
